This is one part of a sample in which hits are shown more often than they occur.
STK33 kinase inh = inhibitors of purified STK33 kinase, primary screen, biochemical, ADP-Glo luminescence, homogeneous, cell-free. AID 2661, 2010. MBP phosphorylation. 0.073% of 320,000 active. inhibition, % at 10 µM. Serine/threonine-protein kinase 33 (Homo sapiens), Q9BYT3;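 active means inhibition at or above 25%, using the most active replicate where run in duplicate; inactive means inhibition below 25%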
Target sequence (Q9BYT3 whole entry, looked up): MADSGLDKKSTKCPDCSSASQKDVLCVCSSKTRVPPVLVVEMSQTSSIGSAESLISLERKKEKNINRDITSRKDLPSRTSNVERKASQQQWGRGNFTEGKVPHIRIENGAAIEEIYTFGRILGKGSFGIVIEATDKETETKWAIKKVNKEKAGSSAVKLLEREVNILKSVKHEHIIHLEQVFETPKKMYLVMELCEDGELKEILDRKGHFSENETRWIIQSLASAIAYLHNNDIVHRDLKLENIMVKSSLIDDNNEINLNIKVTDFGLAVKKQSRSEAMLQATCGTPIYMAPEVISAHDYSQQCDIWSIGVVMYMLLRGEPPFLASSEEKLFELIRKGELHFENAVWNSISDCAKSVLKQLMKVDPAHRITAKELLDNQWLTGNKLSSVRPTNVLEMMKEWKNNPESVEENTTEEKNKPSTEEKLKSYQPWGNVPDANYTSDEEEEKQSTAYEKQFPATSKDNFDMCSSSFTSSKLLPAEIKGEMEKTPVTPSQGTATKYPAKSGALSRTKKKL
DYRK1A inh = rat Dyrk1A kinase inhibitors, primary screen, biochemical, single point, plate reader; AID 504441, 2011; ADP-Glo luminescence, NFATc1 peptide; inhibition, % at 12.5 µM; 0.43% of 310,000 active; in the data active means inhibition above about 50%;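 further: plate controls were vehicle with enzyme for no effect and no enzyme for full effect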
GSK3A inh = blockers of GSK3A enzyme activity – biochemical, luminescence, cell-free homogeneous, HTS, primary screen; GSK-3 alpha kinase, ADP-Glo luminescence, 60 min; inhibition, % at 10 µM; 0.1% of 320,000 active; AID 2650, 2010;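 active means more than half of replicates show inhibition above 20%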;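 further: GST-tagged GSK-3 alpha with peptide substrate and 25 µM ATP; 0% = DMSO neutral wells and 100% = GW8510 positive control wells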
GSK3beta inhib = human GSK3beta kinase inhibitors, primary screen, biochemical, cell-free homogeneous, HTS | GST-GSK3beta kinase, ADP-Glo luminescence, 60 min; stronger effect = lower value | activity score (negative = inhibition), % at 10 µM | 0.038% of 300,000 active | AID 2097, 2009;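 active means more than half of replicate wells score below -50%, meaning over 50% inhibition versus plate controls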;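 further: 0% = median DMSO wells and -100% = median GW8510 positive control wells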
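test system = GST-tagged human GSK3beta kinase, cell-free | reagent = 25 µM ATP with peptide substrate | dosing = one dose of 10 µM per compound | schedule = 60 min reaction, RT | detection = luminescent ADP-Glo measurement of ADP formed | control set = DMSO neutral wells and GW8510 at 20 µM as positive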
CDK5 inh = inhibitors of human CDK5/p35 kinase, primary screen, biochemical, single concentration. Cyclin-dependent kinase 5 (Homo sapiens) + Cyclin-dependent kinase 5 activator 1 (Homo …. Recombinant CDK5/p35, ADP-Glo luminescence, 60 min. inhibition, % at 10 µM. 0.01% of 330,000 active. AID 488839, 2010;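 active means highest replicate inhibition of at least 50% and at least 75% of replicates reaching 50%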;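 further: plate controls were DMSO neutral control for no effect and GW8510 at 10 µM for full effect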
Numbers without * were called inactive; . = no result given.

SMILES | STK33 kinase inh | DYRK1A inh | GSK3A inh | GSK3beta inhib | CDK5 inh
COC(=O)c1cc(OCC(=O)Nc2ccc3c(c2)CCC3)cc(C(=O)OC)c1 | 1 | . | -4 | . | -1
Cn1cc(S(=O)(=O)N2CCCC2)cc1C(=O)O | 1 | . | -2 | . | -3
C#CCOCCOCCOCCNc1nc(N2CCN(C(=O)CCCCCCCCCCNC(=O)[C@H]([C@@H](C)CC)n3cc(CCCCN=C(N)N)nn3)CC2)nc(N2CCN(C(=O)CCCCCCCCCCNC(=O)[C@H](CCCN=C(N)N)n3cc(C[C@@H](C)CC)nn3)CC2)n1 | 31* | . | -14 | . | .
Nc1nc(NCC2CCCO2)nc(NCC2CCCO2)c1[N+](=O)[O-] (centres undefined) | 0 | -2 | 52* | 0 | -2
O=c1c(-c2c(O)cc(O)c3c2O[C@H](c2ccc(O)cc2)CC3)c(-c2ccc(O)cc2)oc2cc(O)cc(O)c12 | 25* | 35 | 1 | . | -1
O=c1c2ccccc2sc2ccc(NCCCN3CCOCC3)cc12 | 57* | 39 | 9 | -3 | -2
COc1cc2c(C#N)c(N3CCN(C)CC3)nc(N)c2c(N)n1 | 1 | 6 | 3 | -3 | 3
COc1ccc(C(=O)O/N=C(\N)c2ccccn2)cc1 | 37* | 47 | 51* | -40 | 47
c1ccc2c(-c3nn[nH]n3)cccc2c1 | -1 | -4 | -5 | 3 | .
COc1ccc(C(=O)NNC(=O)c2ccccn2)cc1 | 41* | 49 | 45 | -33 | 55*
COc1ccc(-n2nc3c(c2NC(=O)CCl)CSC3)cc1 | 0 | . | -3 | 1 | .
COc1cc(N=Nc2cccc(S(N)(=O)=O)c2)c2ccccc2c1N | 4 | 58* | 4 | -3 | 10
CN(CCO)c1cnccn1 | 0 | 5 | 4 | 5 | 0
Nc1nonc1-n1nnc(C(=O)N/N=C/c2ccccc2F)c1CN1CCc2ccccc21 | 1 | -3 | 0 | -50* | -5
Nc1nonc1-n1nnc(C(=O)N/N=C/c2cccc(Cl)c2Cl)c1CN1CCCC1 | 0 | -5 | 22 | . | -1
Nc1nonc1-n1nnc(C(=O)N/N=C/c2ccccc2Cl)c1CN1CCOCC1 | 0 | 5 | 50* | -2 | -1
Cc1ccc(C)c(NC(=O)CN2C(=O)NC(CCc3ccccc3)C2=O)c1 (centres undefined) | -1 | -4 | -2 | . | -1
COc1ccccc1C(=O)O/N=C(\N)c1ccccn1 | 1 | . | -1 | -1 | 2
O=C1CC(c2ccc(O)c(O)c2)Oc2c1ccc(O)c2O (centres undefined) | 5 | 34 | 8 | . | 2
NNC(=O)c1[nH]c2ccc([N+](=O)[O-])cc2c1-c1ccccc1 | 1 | 12 | 0 | 1 | -2
Nc1ncnc2c1ncn2[C@@H]1O[C@H](CNCC#Cc2ccccc2)[C@@H](O)[C@H]1O | 2 | 6 | -2 | . | 1
C#CCOCCOCCOCCNc1nc(N2CCN(C(=O)CCCCCCCCCCNC(=O)[C@H](CCCCN)n3cc(C[C@@H](C)CC)nn3)CC2)nc(N2CCN(C(=O)CCCCCCCCCCNC(=O)[C@H](CCCN=C(N)N)n3cc(C[C@@H](C)CC)nn3)CC2)n1 | 29* | 27 | 13 | . | 6
COc1ccccc1C(=O)Nc1ccnn1C1CCN(Cc2ccn[nH]2)CC1 | 0 | 2 | -2 | 4 | 2
Cc1cc(C(C#N)c2ccccc2F)n2ncnc2n1 (centres undefined) | -1 | . | 55* | 0 | 4
CC(C)CCNc1nc(N)c([N+](=O)[O-])c(NCC2CCCO2)n1 (centres undefined) | 4 | 35 | 73* | -42 | 0
SMILES | STK33 kinase inh | DYRK1A inh | GSK3A inh | GSK3beta inhib | CDK5 inh
CCn1cc(/C=C/C(=O)c2ccc(O)cc2)c(C)n1 | 44* | 17 | 1 | 4 | 3
C#CCOCCOCCOCCNc1nc(N2CCN(C(=O)CCCCCCCCCCNC(=O)[C@H](CCCCN)n3cc(C)nn3)CC2)nc(N2CCN(C(=O)CCCCCCCCCCNC(=O)[C@H](CCCN=C(N)N)n3cc(C[C@@H](C)CC)nn3)CC2)n1 | 20 | . | 25 | . | .
COc1ccc2c(Cl)c(C(=O)NN)sc2c1 | -1 | 26 | 1 | -3 | 2
CSc1nc(N)nc2c1ncn2CC(=O)N1CCN(Cc2c(C)cc(C)cc2C)CC1 | 1 | 3 | -2 | . | -1
Cc1ccccc1C(=O)O/N=C(\N)c1ccccc1 | 14 | 55* | 15 | -13 | 12
COc1ccc2cc3cc(C(=O)NCCC(C)C)oc3nc2c1 | 1 | 12 | -2 | 2 | 1
Nc1nc(NCCO)nc(NCC2CCCO2)c1[N+](=O)[O-] (centres undefined) | 2 | 49 | 80* | 1 | 3
N#Cc1ccc(C(=O)N(Cc2ccco2)c2c(N)n(Cc3ccccc3)c(=O)[nH]c2=O)cc1 | . | 4 | . | . | 1
CC(C)c1nc2cc(C(=O)N3CCNC(=O)C3c3ccc(F)cc3)ccc2o1 (centres undefined) | -1 | 1 | -3 | -10 | 1
C#CCOCCOCCOCCNc1nc(N2CCN(C(=O)CCCCCCCCCCNC(=O)[C@H](CCCN=C(N)N)n3cc(C[C@@H](C)CC)nn3)CC2)nc(N2CCN(C(=O)CCCCCCCCCCNC(=O)[C@@H]([C@H](C)CC)n3cc(CCCCCN)nn3)CC2)n1 | 27* | . | 15 | . | .
Cc1ccc(C(=O)O/N=C(\N)c2ccccn2)c(C)c1 | 0 | 47 | -1 | -28 | 51*
Cc1c(/C=C/C(=O)c2ccc(O)cc2)cnn1C | 29* | -4 | 3 | 0 | -2
CCNC(=S)Nc1ccc(OCc2nc3ccccc3s2)cc1 | -1 | 7 | -2 | 1 | -1
N#Cc1ccc(COC(=O)CN2C(=O)NC3(CCCC3)C2=O)cc1 | . | . | . | . | -2
CN(C)C1=NC(=O)/C(=C/c2ccc(-c3ccc(S(N)(=O)=O)cc3)o2)S1 | 4 | . | 19 | -4 | .
CCOc1ccccc1/C=N/NC(=O)c1nnn(-c2nonc2N)c1CN1CCCC1 | 1 | 3 | 109* | -86* | -1
N#Cc1c(Cl)nc(-c2ccncc2)nc1-c1ccccc1 | 10 | -8 | 75* | -62* | 1
COc1ccc(-c2nn(-c3ccccc3)cc2/C=N/O)cc1OC | 3 | 40 | 73* | -56* | 4
CC(=O)Nc1ccc(NC(=O)Nc2ccc3c(c2)N(C)C(=O)CS3)cc1 | . | 2 | . | 3 | 0

Assay outcomes deposited in PubChem BioAssay by Broad Institute.
